Results published in ChEMBL document CHEMBL5724801, “EUbOPEN Chemogenomics Library - Multiplex” (2024).
Where “and” joins values, the source holds several entries; their conditions need not be identical. Identical values can stand only once.

Columns and labels:
HEK-293T = experiment: Multiplex assay against HEK293T; format: toxicity, cell-based; conditions: human
In short: (§1)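 Cells were classed with CellPathfinder machine-learning gating, first as Hoechst high-intensity objects or normal cells, then (normal cells) as healthy, pyknosed or fragmented nuclei, and finally (pyknosed cells) as mitotic or apoptotic. Staining of live cells at seeding used Hoechst33342, BioTracker Green Microtubule Cytoskeleton Dye, MitoTracker Red and Annexin V Alexa Fluor 680, with imaging on a CQ1 microscope at 37°C and 5% CO2 after compound addition. Tubulin, mitochondrial-mass and membrane-permeability phenotypes are per cents of healthy-nucleus cells.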

Fibroblast = experiment: Multiplex assay against human fibroblast; format: toxicity, cell-based; in short: as §1
[1] = 24 h, 1 µM, compound concentration 1 uM
[2] = 24 h, 10 µM, compound concentration 10 uM
[3] = 48 h, 1 µM, compound concentration 1 uM
[4] = 48 h, 10 µM, compound concentration 10 uM
[5] = 12 h, 1 µM, compound concentration 1 uM
[6] = 12 h, 10 µM, compound concentration 10 uM

For `O=C(O)Cc1ccccc1Nc1c(Cl)cccc1Cl` [DICLOFENAC], which “Population Pyknosed Nuclei (%)” value (HEK-293T; [1]) is on record?
The value was 15% and 14%.

And the “Population Tubulin-Different-Phenotype (%)” value (HEK-293T; [1])?
The value was 24% and 9%.

What about the “Total Cell Count” value (HEK-293T; [1]) of the same compound?
Its value is 456 and 418.

And the “Population Apoptotic (%)” value (HEK-293T; [2])?
The value was 25% and 49%.

And the “Population Fragmented Nuclei (%)” value (HEK-293T; [2])?
Its value is 10%.

What about the “Population Healthy Nuclei (%)” value (HEK-293T; [2]) of the same compound?
The value was 77% and 75%.

And the “Population Hoechst High Intensity Objects (%)” value (HEK-293T; [2])?
The value was 4% and 9%.

What about the “Population Membrane Permeable-Phenotype (%)” value (HEK-293T; [2]) of the same compound?
The value was 0%.

And the “Population Mitochondria Different-Phenotype (%)” value (HEK-293T; [2])?
The value was 29% and 50%.

What about the “Population Mitotic Cells (%)” value (HEK-293T; [2]) of the same compound?
The value was 74% and 50%.

What about the “Population Normal (%)” value (HEK-293T; [2]) of the same compound?
The value was 95% and 90%.

What about the “Population Pyknosed Nuclei (%)” value (HEK-293T; [2]) of the same compound?
The value was 12% and 14%.

And the “Population Tubulin-Different-Phenotype (%)” value (HEK-293T; [2])?
The value was 29% and 26%.

What about the “Total Cell Count” value (HEK-293T; [2]) of the same compound?
The value was 650 and 462.

And the “Population Apoptotic (%)” value (HEK-293T; [3])?
Its value is 23% and 33%.

What about the “Population Fragmented Nuclei (%)” value (HEK-293T; [3]) of the same compound?
The value was 11% and 15%.

And the “Population Healthy Nuclei (%)” value (HEK-293T; [3])?
Its value is 82% and 79%.

And the “Population Hoechst High Intensity Objects (%)” value (HEK-293T; [3])?
The value was 2%.

What about the “Population Membrane Permeable-Phenotype (%)” value (HEK-293T; [3]) of the same compound?
The value was 1%.

And the “Population Mitochondria Different-Phenotype (%)” value (HEK-293T; [3])?
Its value is 22% and 16%.

What about the “Population Mitotic Cells (%)” value (HEK-293T; [3]) of the same compound?
Its value is 76% and 66%.

What about the “Population Normal (%)” value (HEK-293T; [3]) of the same compound?
Its value is 97%.

What about the “Population Pyknosed Nuclei (%)” value (HEK-293T; [3]) of the same compound?
Its value is 6% and 4%.

And the “Population Tubulin-Different-Phenotype (%)” value (HEK-293T; [3])?
Its value is 15% and 10%.

What about the “Total Cell Count” value (HEK-293T; [3]) of the same compound?
Its value is 730 and 697.

What about the “Population Apoptotic (%)” value (HEK-293T; [4]) of the same compound?
Its value is 36%.

And the “Population Fragmented Nuclei (%)” value (HEK-293T; [4])?
The value was 12% and 16%.

And the “Population Healthy Nuclei (%)” value (HEK-293T; [4])?
The value was 80% and 75%.

What about the “Population Hoechst High Intensity Objects (%)” value (HEK-293T; [4]) of the same compound?
The value was 3% and 4%.

What about the “Population Membrane Permeable-Phenotype (%)” value (HEK-293T; [4]) of the same compound?
Its value is 1% and 0%.

What about the “Population Mitochondria Different-Phenotype (%)” value (HEK-293T; [4]) of the same compound?
Its value is 17% and 36%.

And the “Population Mitotic Cells (%)” value (HEK-293T; [4])?
Its value is 63%.

What about the “Population Normal (%)” value (HEK-293T; [4]) of the same compound?
The value was 96% and 95%.

What about the “Population Pyknosed Nuclei (%)” value (HEK-293T; [4]) of the same compound?
Its value is 7%.

What about the “Population Tubulin-Different-Phenotype (%)” value (HEK-293T; [4]) of the same compound?
The value was 18% and 17%.

And the “Total Cell Count” value (HEK-293T; [4])?
Its value is 883 and 649.

And the “Population Apoptotic (%)” value (Fibroblast; [5])?
Its value is 43% and 33%.

What about the “Population Fragmented Nuclei (%)” value (Fibroblast; [5]) of the same compound?
The value was 14% and 25%.

And the “Population Healthy Nuclei (%)” value (Fibroblast; [5])?
The value was 67% and 49%.

What about the “Population Hoechst High Intensity Objects (%)” value (Fibroblast; [5]) of the same compound?
The value was 0% and 2%.

What about the “Population Membrane Permeable-Phenotype (%)” value (Fibroblast; [5]) of the same compound?
Its value is 1% and 7%.

What about the “Population Mitochondria Different-Phenotype (%)” value (Fibroblast; [5]) of the same compound?
Its value is 6%.

And the “Population Mitotic Cells (%)” value (Fibroblast; [5])?
Its value is 56% and 66%.

What about the “Population Normal (%)” value (Fibroblast; [5]) of the same compound?
The value was 99% and 97%.

What about the “Population Pyknosed Nuclei (%)” value (Fibroblast; [5]) of the same compound?
The value was 17% and 25%.

And the “Population Tubulin-Different-Phenotype (%)” value (Fibroblast; [5])?
The value was 25% and 49%.

What about the “Population Apoptotic (%)” value (Fibroblast; [6]) of the same compound?
The value was 32% and 38%.

What about the “Population Fragmented Nuclei (%)” value (Fibroblast; [6]) of the same compound?
Its value is 14% and 36%.

What about the “Population Healthy Nuclei (%)” value (Fibroblast; [6]) of the same compound?
The value was 68% and 46%.

And the “Population Hoechst High Intensity Objects (%)” value (Fibroblast; [6])?
Its value is 0% and 6%.

And the “Population Membrane Permeable-Phenotype (%)” value (Fibroblast; [6])?
The value was 0% and 16%.

And the “Population Mitochondria Different-Phenotype (%)” value (Fibroblast; [6])?
Its value is 5% and 8%.

What about the “Population Mitotic Cells (%)” value (Fibroblast; [6]) of the same compound?
The value was 68% and 61%.

And the “Population Normal (%)” value (Fibroblast; [6])?
The value was 99% and 93%.

What about the “Population Pyknosed Nuclei (%)” value (Fibroblast; [6]) of the same compound?
Its value is 17%.

And the “Population Tubulin-Different-Phenotype (%)” value (Fibroblast; [6])?
The value was 24% and 54%.

What about the “Population Apoptotic (%)” value (Fibroblast; [1]) of the same compound?
Its value is 52% and 35%.

What about the “Population Fragmented Nuclei (%)” value (Fibroblast; [1]) of the same compound?
The value was 15% and 28%.

And the “Population Healthy Nuclei (%)” value (Fibroblast; [1])?
Its value is 66% and 49%.

What about the “Population Hoechst High Intensity Objects (%)” value (Fibroblast; [1]) of the same compound?
Its value is 2% and 3%.

And the “Population Membrane Permeable-Phenotype (%)” value (Fibroblast; [1])?
Its value is 0% and 12%.

What about the “Population Mitochondria Different-Phenotype (%)” value (Fibroblast; [1]) of the same compound?
Its value is 4% and 6%.

What about the “Population Mitotic Cells (%)” value (Fibroblast; [1]) of the same compound?
Its value is 47% and 64%.

What about the “Population Normal (%)” value (Fibroblast; [1]) of the same compound?
The value was 97% and 96%.

And the “Population Pyknosed Nuclei (%)” value (Fibroblast; [1])?
Its value is 17% and 21%.

And the “Population Tubulin-Different-Phenotype (%)” value (Fibroblast; [1])?
Its value is 29% and 50%.

What about the “Population Apoptotic (%)” value (Fibroblast; [2]) of the same compound?
The value was 30% and 50%.

What about the “Population Fragmented Nuclei (%)” value (Fibroblast; [2]) of the same compound?
The value was 16% and 31%.

And the “Population Healthy Nuclei (%)” value (Fibroblast; [2])?
Its value is 68% and 50%.

What about the “Population Hoechst High Intensity Objects (%)” value (Fibroblast; [2]) of the same compound?
The value was 5% and 2%.

What about the “Population Membrane Permeable-Phenotype (%)” value (Fibroblast; [2]) of the same compound?
The value was 0% and 8%.

What about the “Population Mitochondria Different-Phenotype (%)” value (Fibroblast; [2]) of the same compound?
Its value is 5% and 10%.

And the “Population Mitotic Cells (%)” value (Fibroblast; [2])?
Its value is 69% and 50%.

And the “Population Normal (%)” value (Fibroblast; [2])?
The value was 94% and 97%.

And the “Population Pyknosed Nuclei (%)” value (Fibroblast; [2])?
The value was 15% and 18%.

What about the “Population Tubulin-Different-Phenotype (%)” value (Fibroblast; [2]) of the same compound?
Its value is 19% and 55%.

What about the “Population Apoptotic (%)” value (Fibroblast; [3]) of the same compound?
Its value is 85% and 57%.

What about the “Population Fragmented Nuclei (%)” value (Fibroblast; [3]) of the same compound?
The value was 21% and 36%.

And the “Population Healthy Nuclei (%)” value (Fibroblast; [3])?
Its value is 61% and 53%.

What about the “Population Hoechst High Intensity Objects (%)” value (Fibroblast; [3]) of the same compound?
The value was 3% and 5%.

What about the “Population Membrane Permeable-Phenotype (%)” value (Fibroblast; [3]) of the same compound?
The value was 4%.

And the “Population Mitochondria Different-Phenotype (%)” value (Fibroblast; [3])?
The value was 4%.

What about the “Population Mitotic Cells (%)” value (Fibroblast; [3]) of the same compound?
The value was 15% and 42%.

And the “Population Normal (%)” value (Fibroblast; [3])?
Its value is 96% and 94%.

What about the “Population Pyknosed Nuclei (%)” value (Fibroblast; [3]) of the same compound?
The value was 16% and 10%.

What about the “Population Tubulin-Different-Phenotype (%)” value (Fibroblast; [3]) of the same compound?
The value was 24% and 44%.

What about the “Population Apoptotic (%)” value (Fibroblast; [4]) of the same compound?
Its value is 73% and 30%.

What about the “Population Fragmented Nuclei (%)” value (Fibroblast; [4]) of the same compound?
The value was 22% and 35%.

What about the “Population Healthy Nuclei (%)” value (Fibroblast; [4]) of the same compound?
The value was 65% and 50%.

What about the “Population Hoechst High Intensity Objects (%)” value (Fibroblast; [4]) of the same compound?
The value was 3%.

And the “Population Membrane Permeable-Phenotype (%)” value (Fibroblast; [4])?
Its value is 0% and 4%.

What about the “Population Mitochondria Different-Phenotype (%)” value (Fibroblast; [4]) of the same compound?
Its value is 3% and 6%.

And the “Population Mitotic Cells (%)” value (Fibroblast; [4])?
The value was 26% and 69%.

And the “Population Normal (%)” value (Fibroblast; [4])?
Its value is 96%.

What about the “Population Pyknosed Nuclei (%)” value (Fibroblast; [4]) of the same compound?
Its value is 12% and 14%.

What about the “Population Tubulin-Different-Phenotype (%)” value (Fibroblast; [4]) of the same compound?
Its value is 28% and 53%.
